In one assay the test system is Plasmodium falciparum. Kind of assay: Antimalarial activity against mefloquine-resistant Plasmodium falciparum TM91C235 assessed as [3H]hypoxanthine incorporation after 48 hrs. Format: functional, organism-based. Put shortly:
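Tritiated hypoxanthine incorporation assay (Desjardins method, Milhous modification) with 48 h drug exposure. Uses P. falciparum clone TM91C235 (Southeast Asian, mefloquine-resistant). Compounds 2-fold diluted over 11 concentrations. IC50 derived by nonlinear logistic dose-response fitting, averaged where multiple runs were done.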

The next assay relates to HepG2. Kind of assay: Cytotoxicity against human HepG2 cells after 24 hrs by MTS assay. The note with it: HepG2, 24 h. Format: cell-based. The gist of the method: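 HepG2 cells kept in RPMI 1640 with 10% FBS plus antibiotics at 37 °C, 5% CO₂. 50 000 cells per well exposed to 10 two-fold serial dilutions for 24 h. MTS reagent then added for 2 h more, absorbance read at 490 nm, IC50 derived.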

Structures are written as SMILES.

Data on twelve compounds can be found in ChEMBL document CHEMBL2029228, “Antimalarial activity of 9a-N substituted 15-membered azalides with improved in vitro and in vivo activity over azithromycin” (J Med Chem, 2012).

Turning to `CC[C@H]1OC(=O)[C@H](C)[C@@H](O)[C@H](C)[C@@H](O)[C@](C)(O)C[C@@H](C)CN(CCCNC(=O)c2ocnc2C)[C@H](C)[C@@H](O)[C@]1(C)O`, the IC50 – broadly, the concentration that inhibits the measured activity by half – in the assay with Plasmodium falciparum is greater than 21300 nM.

For `CC[C@H]1OC(=O)[C@H](C)[C@@H](O[C@H]2C[C@@](C)(OC)[C@@H](O)[C@H](C)O2)[C@H](C)[C@@H](O[C@@H]2O[C@H](C)C[C@H](N(C)C)[C@H]2O)[C@](C)(O)C[C@@H](C)CN(CCCNCCCCc2ccccc2)[C@H](C)[C@@H](O)[C@]1(C)O`, the IC50 in the assay on Plasmodium falciparum stood at 51 nM; in the assay with HepG2, 16000 nM.

Consider `CC[C@H]1OC(=O)[C@H](C)[C@@H](O)[C@H](C)[C@@H](O[C@@H]2O[C@H](C)C[C@H](N(C)C)[C@H]2O)[C@](C)(O)C[C@@H](C)CN(CCCNCc2ccncc2)[C@H](C)[C@@H](O)[C@]1(C)O`, for which the IC50 in the assay with Plasmodium falciparum is 3890 nM; in the assay with HepG2 it was greater than 50000 nM.

As to `CC[C@H]1OC(=O)[C@H](C)[C@@H](O[C@H]2C[C@@](C)(OC)[C@@H](O)[C@H](C)O2)[C@H](C)[C@@H](O[C@@H]2O[C@H](C)C[C@H](N(C)C)[C@H]2O)[C@](C)(O)C[C@@H](C)CN(CCC(=O)NCc2cccc3ccccc23)[C@H](C)[C@@H](O)[C@]1(C)O`, the results for the IC50 in the assay with Plasmodium falciparum and in the assay on HepG2 were 79 nM and 49000 nM, respectively.

Turning to `CC[C@H]1OC(=O)[C@H](C)[C@@H](O[C@H]2C[C@@](C)(OC)[C@@H](O)[C@H](C)O2)[C@H](C)[C@@H](O[C@@H]2O[C@H](C)C[C@H](N(C)C)[C@H]2O)[C@](C)(O)C[C@@H](C)CN(CCCNC(=O)CCCCc2ccccc2)[C@H](C)[C@@H](O)[C@]1(C)O`, the IC50 was determined as 92 nM in the assay with Plasmodium falciparum and 49000 nM in the assay with HepG2.

In the case of `CC[C@H]1OC(=O)[C@H](C)[C@@H](O[C@H]2C[C@@](C)(OC)[C@@H](O)[C@H](C)O2)[C@H](C)[C@@H](O[C@@H]2O[C@H](C)C[C@H](N(C)C)[C@H]2O)[C@](C)(O)C[C@@H](C)CN(CCCNC(=O)c2ocnc2C)[C@H](C)[C@@H](O)[C@]1(C)O`, in the assay on Plasmodium falciparum, the IC50 was 878 nM.

On to `CC[C@H]1OC(=O)[C@H](C)[C@@H](O)[C@H](C)[C@@H](O[C@@H]2O[C@H](C)C[C@H](N(C)C)[C@H]2O)[C@](C)(O)C[C@@H](C)CN(CCCNC(=O)[C@H](C)c2ccc3cc(OC)ccc3c2)[C@H](C)[C@@H](O)[C@]1(C)O`, for which, in the assay on Plasmodium falciparum, the IC50 was found to be 520 nM.

As to `CC[C@H]1OC(=O)[C@H](C)[C@@H](O[C@H]2C[C@@](C)(OC)[C@@H](O)[C@H](C)O2)[C@H](C)[C@@H](O[C@@H]2O[C@H](C)C[C@H](N(C)C)[C@H]2O)[C@](C)(O)C[C@@H](C)CN(CCCNC(=O)Cc2cccc3ccccc23)[C@H](C)[C@@H](O)[C@]1(C)O`, the IC50 with Plasmodium falciparum was determined as 62 nM.

Consider `CC[C@H]1OC(=O)[C@H](C)[C@@H](O)[C@H](C)[C@@H](O[C@@H]2O[C@H](C)C[C@H](N(C)C)[C@H]2O)[C@](C)(O)C[C@@H](C)CN(CCCNCc2cnc3ccccc3c2)[C@H](C)[C@@H](O)[C@]1(C)O`, for which, in the assay on Plasmodium falciparum, the IC50 amounted to 201 nM.

As for `CC[C@H]1OC(=O)[C@H](C)[C@@H](O[C@H]2C[C@@](C)(OC)[C@@H](O)[C@H](C)O2)[C@H](C)[C@@H](O[C@@H]2O[C@H](C)C[C@H](N(C)C)[C@H]2O)[C@](C)(O)C[C@@H](C)CN(CCCNCc2ccccn2)[C@H](C)[C@@H](O)[C@]1(C)O`, in the assay on Plasmodium falciparum, the IC50 is 1480 nM.

On to `CC[C@H]1OC(=O)[C@H](C)[C@@H](O)[C@H](C)[C@@H](O[C@@H]2O[C@H](C)C[C@H](N(C)C)[C@H]2O)[C@](C)(O)C[C@@H](C)CN(CCCNC(=O)Cc2cccc3ccccc23)[C@H](C)[C@@H](O)[C@]1(C)O`, for which the IC50 with Plasmodium falciparum stood at 1370 nM.

With `CC[C@H]1OC(=O)[C@H](C)[C@@H](O)[C@H](C)[C@@H](O[C@@H]2O[C@H](C)C[C@H](N(C)C)[C@H]2O)[C@](C)(O)C[C@@H](C)CN(CCCNCc2ccc3ccccc3n2)[C@H](C)[C@@H](O)[C@]1(C)O`, the IC50 in the assay on Plasmodium falciparum came out at 164 nM.
